Assay results of several laboratories.
Compare with care: the assays were run in different laboratories. pIC50: −log10 of the molar value. Values after ≈ are worked out from the molar mass of the structure shown.
Organism: Mycobacterium tuberculosis

With `CO[C@H]1/C=C/O[C@@]2(C)Oc3c(C)c(O)c4c(O)c(c(/C=N/N5CCN(C)CC5)c(O)c4c3C2=O)NC(=O)/C(C)=C\C=C\[C@H](C)[C@H](O)[C@@H](C)[C@@H](O)[C@@H](C)[C@H](OC(C)=O)[C@@H]1C` the pIC50 was 8.40 (microbial growth; H37RV).
`CCCCCCC#Cc1cncc(-c2nnc(SCc3ccc([N+](=O)[O-])cc3)n2C)c1` gave an IC90 of greater than 50000 nM (microbial growth; ERDMAN).
With `O=C(C[n+]1cn(Cc2cccc(Cn3c[n+](CC(=O)c4ccccc4)c4ccccc43)n2)c2ccccc21)c1ccccc1` the MBC was 100 µM (microbial killing; H37RV; 21 days).
The MBC of `CNc1cc(-n2nc(C(=O)NCCN3C(C)CCCC3C)cc2Nc2cc(NC(=O)c3cncc(C(C)(C)C)c3)ccc2C)ncn1` (stereo not shown) is reported as 1.25 to 2.5 µM (microbial killing; H37RV; 5 days).
For `CO[C@H]1/C=C/O[C@@]2(C)Oc3c(C)c(O)c4c(O)c(c(/C=N/N5CCN(C)CC5)c(O)c4c3C2=O)NC(=O)/C(C)=C\C=C\[C@H](C)[C@H](O)[C@@H](C)[C@@H](O)[C@@H](C)[C@H](OC(C)=O)[C@@H]1C`, the inhibition was 97% (microbial growth; H37RV; 12.5 µg/mL).
For `NNC(=O)c1ccncc1`, the MBC was 30.7 µg/mL (microbial killing; H37RV; 7 days).
`Cc1cn(-c2cc(C(=O)Nc3ccc(C)c(Nc4nccn4-c4cc(NC5CC5)ncn4)c3)cc(C(F)(F)F)c2)cn1` has an MBC of 2.5 to 5 µM (microbial killing; H37RV; 5 days).
`CCCCCCC#Cc1cncc(-c2nnc(SCc3cc([N+](=O)[O-])cc([N+](=O)[O-])c3)n2C)c1` gave an IC90 of 440 nM (microbial growth; ERDMAN).
`CC[C@@H](CO)NCCN[C@@H](CC)CO` gave an IC90 of 4610 nM (microbial growth; H37RV).
For `CCc1nc2ccc(Cl)cn2c1C(=O)NCc1ccc(N2CCC(c3ccc(OC(F)(F)F)cc3)CC2)cc1`, the pIC50 was 8.51 (microbial growth; ERDMAN).
`Cc1cc(C)nc(-n2nc(C)cc2NC(=O)c2ccc3c(c2)OCO3)n1` has an MIC50 of greater than 20 µM (microbial growth; H37RV).
With `O=[N+]([O-])c1cc2cc3ccc4oc([N+](=O)[O-])cc4c3cc2o1` the MBC was 0.5 µg/mL (microbial killing; resazurin; H37RV).
For `c1cc(Cn2cnc3ccccc32)nc(Cn2cnc3ccccc32)c1`, the MBC was greater than 50 µM (microbial killing; H37RV; 21 days).
`CCOC(=O)c1c(NC(=O)c2c(F)c(F)c(F)c(F)c2F)sc2c1CCN(CC)C2` has an MIC90 of 0.23 µM (≈ 0.103 µg/mL) (microbial growth; H37RV).
With `COC(=O)c1cc(-c2cccc(NC(=O)Nc3ccc(F)cc3F)c2)on1` the MIC was 1 µg/mL (≈ 2.68 µM) (microbial growth; ATCC27294 H37RV; 7 days).
With `Cn1c(SCc2ccc(Cl)cc2)nnc1-c1cncc(C#Cc2ccccc2)c1` the IC90 was 4400 nM (microbial growth; ERDMAN).
With `CCc1nc2ccc(Cl)cn2c1C(=O)NCc1ccc(N2CCC(c3ccc(OC(F)(F)F)cc3)CC2)cc1` the MIC90 was 0.02 µM (≈ 0.0111 µg/mL) (microbial growth; H37RV).
With `COC(=O)c1cc(-c2cccc(NC(=O)Nc3ccc(OC)cc3)c2)on1` the MIC was 8 µg/mL (≈ 21.8 µM) (microbial growth; ATCC27294 H37RV; 7 days).
The MBC of `Cc1ccc(NC(=O)c2cc(N3CCNCC3)cc(C(F)(F)F)c2)cc1Nc1nccn1-c1cc(NC2CC2)ncn1` is reported as 2.5 to 5 µM (microbial killing; H37RV; 5 days).
For `CCCCCCC#Cc1cncc(-c2nnc(SCc3ccc([N+](=O)[O-])o3)n2C)c1`, the IC90 was 240 nM (microbial growth; ERDMAN).
For `[H]/N=C(/N)N[C@H]1[C@H](O)[C@@H](O)[C@H](O[C@@H]2O[C@@H](C)[C@](O)(C=O)[C@H]2O[C@@H]2O[C@@H](CO)[C@H](O)[C@@H](O)[C@@H]2NC)[C@@H](N/C(N)=N\[H])[C@@H]1O`, the pIC50 was 6.70 (microbial growth; H37RV).
`COC(=O)c1cc(-c2cccc(NC(=S)Nc3cc(C(F)(F)F)cc(C(F)(F)F)c3)c2)on1` has an MIC of 16 µg/mL (≈ 32.7 µM) (microbial growth; ATCC27294 H37RV; 7 days).
With `CCCCCCC#Cc1cncc(-c2nnc(SCc3ccc(C#N)cc3)n2C)c1` the pIC50 was 5.64 (microbial growth).
`COC(=O)c1cc(-c2cccc(NC(=O)Nc3c(C)cccc3C)c2)on1` has an MIC of 64 µg/mL (≈ 175 µM) (microbial growth; ATCC27294 H37RV; 7 days).
For `NNC(=O)c1ccncc1`, the pIC50 was 6.74 (microbial growth; ERDMAN).
With `CN(CC[C@H](N)CC(=O)N[C@H]1C=C[C@H](n2ccc(N)nc2=O)O[C@@H]1C(=O)O)C(=N)N` the pIC50 was 4.72 (microbial growth; H37RA).
The IC90 of `CCCCCCC#Cc1cncc(-c2nnc(SCc3ccc(Cl)c(F)c3)n2C)c1` is reported as 13000 nM (microbial growth; ERDMAN).
The MBC of `O=C(C[n+]1cn(Cc2cccc(Cn3c[n+](CC(=O)c4ccc([N+](=O)[O-])cc4)c4ccccc43)n2)c2ccccc21)c1ccc([N+](=O)[O-])cc1` is reported as 50 µM (microbial killing; H37RV; 21 days).
